Screening results (PubChem)
SENP8 block-1 – inhibitors of human SENP8 protease. hit rate 0.64% among 360,000. inhibition, % at 20 µM. AID 602440. Q96LD8. recombinant SENP8, Nedd8 substrate fluorescence; in the data active means inhibition mostly above about 40%, no sharp cut-off; inactive means mostly below about 27%
Target sequence (Q96LD8 whole entry, looked up): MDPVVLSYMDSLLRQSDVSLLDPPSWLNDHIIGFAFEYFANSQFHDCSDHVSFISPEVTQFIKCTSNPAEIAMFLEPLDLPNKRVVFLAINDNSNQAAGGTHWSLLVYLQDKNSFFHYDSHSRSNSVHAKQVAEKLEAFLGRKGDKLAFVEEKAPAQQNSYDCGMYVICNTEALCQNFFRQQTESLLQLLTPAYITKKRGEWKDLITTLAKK
SENP8 block-2 – SENP8 protease inhibition; Q96LD8; purified SENP8, Z-RLRGG-aminoluciferin cleavage, luminescence; inhibition, % at 10 µM; hit rate 1.2% among 330,000; in the data active means inhibition above about 50%
SENP1 FRET inh – SENP1 (human) catalytic domain inhibition | Q9P0U3 | recombinant SENP1 catalytic domain, CyPet-SUMO1-YPet FRET cleavage | inhibition, % at 10 µM | hit rate 0.21% among 360,000;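 active means inhibition at least 30% at 10 µM, raw YFP signal under a set limit, fluorescence ratio 0.5 to 1.5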;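 further: 0% = enzyme with DMSO and 100% = no enzyme wells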
Target sequence (Q9P0U3 419-644 limits assumed): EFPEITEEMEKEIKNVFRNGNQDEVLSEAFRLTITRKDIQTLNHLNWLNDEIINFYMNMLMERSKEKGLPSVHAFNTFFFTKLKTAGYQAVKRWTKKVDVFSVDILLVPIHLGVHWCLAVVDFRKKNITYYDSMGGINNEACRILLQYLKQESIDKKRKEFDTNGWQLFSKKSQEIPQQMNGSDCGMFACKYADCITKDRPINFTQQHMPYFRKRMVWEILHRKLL
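Assay system: hSENP1 catalytic domain, recombinant. Amount: SENP1 enzyme, 20 pM final. Schedule: 50 min reaction, RT, dark. Technique: FRET, CFP and YFP emission. Control set: no-enzyme wells low, DMSO-plus-enzyme wells high control.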
SENP6 block – SENP6 protease inhibition | Recombinant SENP6 catalytic domain, aminoluciferin luminescence | inhibition, % at 10 µM | hit rate 1.8% among 330,000;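 active means inhibition above about 50% at the single tested dose, limit read from the data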;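 further: plate controls were DMSO wells with enzyme for no effect and DMSO wells lacking enzyme for full effect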
SENP7 block – SENP7 protease inhibition; Q9BQF6; recombinant SENP7, Z-RLRGG-aminoluciferin luminescence, 40 min; inhibition, % at 5 µM; hit rate 1.5% among 330,000;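 active means inhibition above about 50% at the single test dose, limit read from the data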;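 further: plate controls were DMSO with enzyme for no effect and no enzyme buffer wells for full effect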
* marks the source's active call; other numbers are inactive results. A selection: hits, their analogues and other compounds. The true share with any hit is near 2.5%.

`O=C1CSC(=S)N1/N=C/c1ccc(O)c(O)c1O` gave SENP8 block-1 53.0*, SENP8 block-2 7.8, SENP1 FRET inh 12.4, SENP6 block -1.7 and SENP7 block 7.9.
COc1cc(CN2CCCC(CO)(Cc3ccccc3C)C2)cc2c1OCO2 (stereo unspecified) was read as SENP8 block-1 6.9, SENP8 block-2 -3.8, SENP1 FRET inh -4.5, SENP6 block 3.6 and SENP7 block -5.3.
CCN(CC)S(=O)(=O)c1ccc(N2CCN(CCOc3ccc(OC)cc3)CC2)nc1 was read as SENP8 block-1 -2.5, SENP8 block-2 7.6, SENP1 FRET inh -0.9, SENP6 block -10.8 and SENP7 block 1.4.
For Cc1cc(F)cc(-c2cc(C(=O)NCc3ccccn3)[nH]n2)c1 the results were SENP8 block-1 -0.7 and SENP1 FRET inh 2.2.
CCCCOC(=O)CCN1C(=O)/C(=C2\SC(=S)N(CCC(=O)OCCCC)C2=O)SC1=S was read as SENP8 block-1 11.3, SENP8 block-2 -10.0, SENP1 FRET inh 0.5, SENP6 block 8.0 and SENP7 block -9.8.
For O=C(Nc1ccc(NC(=O)c2cccs2)cc1)c1cccs1 the results were SENP8 block-1 1.3, SENP8 block-2 -15.2, SENP1 FRET inh 0.1, SENP6 block -21.9 and SENP7 block 26.0.
Screening CSc1nc2nc3c(cn2n1)C(=O)CC(c1ccccc1)C3 (stereo unspecified) returned SENP8 block-1 -3.8, SENP8 block-2 -0.2, SENP1 FRET inh 53.5, SENP6 block 4.3 and SENP7 block -12.8.
ClN=C1C=CC=CC1=NCl was read as SENP8 block-1 37.9* and SENP1 FRET inh -7.3.
`O=C(O)c1ccc(N=N/C(=N\Nc2ccc(C(=O)O)cc2)c2ccccc2)cc1` gave SENP8 block-1 44.7*, SENP8 block-2 9.6, SENP1 FRET inh 4.3, SENP6 block 21.6 and SENP7 block -3.9.
Screening NC1=NC(c2ccc(Cl)cc2)C(C(=O)c2ccccc2)N1 (stereo unspecified) returned SENP8 block-1 14.1, SENP8 block-2 -2.8, SENP1 FRET inh 1.0, SENP6 block -3.2 and SENP7 block 2.4.
For COc1ccc(CNc2nc3ccccc3n2C)c(OC)c1 the results were SENP8 block-1 5.2, SENP8 block-2 60.5*, SENP1 FRET inh 1.6, SENP6 block 40.3 and SENP7 block 61.0*.
CCc1nc2ccc(C(=O)N(CC)CCN(C)C)cn2c1N(C)C(=O)c1cccc(OC)c1 was read as SENP8 block-1 6.2 and SENP1 FRET inh 0.0.
`O=[N+]([O-])c1cccc(C=NNc2ccccc2)c1` gave SENP8 block-1 9.7 and SENP1 FRET inh 0.6.
For CCCC[C@@H]1C=C(C(=O)O)[C@H](c2ccc(Br)cc2)N1S(=O)(=O)c1ccc(C)cc1 the results were SENP8 block-1 23.7, SENP8 block-2 -4.9, SENP1 FRET inh -0.1, SENP6 block 0.4 and SENP7 block 7.9.
Screening CCN(CC)c1ccc2nc3ccc(N)cc3[n+](-c3ccccc3)c2c1 returned SENP8 block-1 39.3*, SENP8 block-2 35.7, SENP1 FRET inh 32.1, SENP6 block 31.7 and SENP7 block 17.4.
Screening Cc1ccc(OC(=O)c2cccc([N+](=O)[O-])c2)c(-n2nc3ccccc3n2)c1 returned SENP8 block-1 15.8, SENP8 block-2 86.7*, SENP1 FRET inh -2.7, SENP6 block 93.0* and SENP7 block 90.0*.
C/C(=N/Nc1nc(-c2ccccc2F)nc2ccccc12)c1ccccc1O was read as SENP8 block-1 23.2, SENP8 block-2 -3.0, SENP1 FRET inh 73.9*, SENP6 block -7.1 and SENP7 block -8.5.
O=C(NCc1cccs1)C1C(=O)Nc2ccccc2C(=O)N1Cc1ccccc1 (stereo unspecified) was read as SENP8 block-1 -35.8 and SENP1 FRET inh -0.6.
C/C(=N\NC(=O)c1ccc(Br)cc1)C1C(=O)c2ccccc2C1=O was read as SENP8 block-1 17.7, SENP8 block-2 94.3*, SENP1 FRET inh 1.7, SENP6 block 97.2* and SENP7 block 56.6*.
`Nc1nn2c(-c3ccccc3)cc(=O)[nH]c2c1N=Nc1ccc(O)cc1` gave SENP8 block-1 63.0*, SENP8 block-2 -1.5, SENP1 FRET inh 3.5, SENP6 block 11.9 and SENP7 block 6.6.
Cc1ccc(NC2=C(NC(=O)c3ccccc3)C(=O)c3ccccc3C2=O)cc1Cl was read as SENP8 block-1 62.1*, SENP8 block-2 15.5, SENP1 FRET inh -0.8, SENP6 block 35.1 and SENP7 block 5.5.
Screening CC(C)c1ccc(NC(=O)c2cc(Br)ccc2Br)cc1 returned SENP8 block-1 -47.6, SENP8 block-2 -13.6, SENP1 FRET inh -0.3, SENP6 block -15.8 and SENP7 block -6.0.
Screening O=[N+]([O-])c1ccc2c(c1Nc1ccccc1)=NC1(CCCCC1)N=2 returned SENP8 block-1 44.6*, SENP8 block-2 -4.5, SENP1 FRET inh 4.4, SENP6 block 11.5 and SENP7 block 6.9.
